Reference: ChEMBL document CHEMBL2034932, “2-Anilino-4-(benzimidazol-2-yl)pyrimidines--a multikinase inhibitor scaffold with antiproliferative activity toward cancer cell lines” (Eur J Med Chem, 2012)
pIC50: −log10 of the molar value. The source made the active and inactive calls. The rule behind the calls is not given here.

How the values were obtained:
[1] = molecular target: T1, RAC-alpha serine/threonine-protein kinase (Homo sapiens, UniProt P31749); assay: Inhibition of recombinant AKT1 using GSK3 as substrate assessed as inhibition of [33P]Phosphate incorporation into substrate after 80 mins by scintillation counting
T1 sequence (P31749 whole entry): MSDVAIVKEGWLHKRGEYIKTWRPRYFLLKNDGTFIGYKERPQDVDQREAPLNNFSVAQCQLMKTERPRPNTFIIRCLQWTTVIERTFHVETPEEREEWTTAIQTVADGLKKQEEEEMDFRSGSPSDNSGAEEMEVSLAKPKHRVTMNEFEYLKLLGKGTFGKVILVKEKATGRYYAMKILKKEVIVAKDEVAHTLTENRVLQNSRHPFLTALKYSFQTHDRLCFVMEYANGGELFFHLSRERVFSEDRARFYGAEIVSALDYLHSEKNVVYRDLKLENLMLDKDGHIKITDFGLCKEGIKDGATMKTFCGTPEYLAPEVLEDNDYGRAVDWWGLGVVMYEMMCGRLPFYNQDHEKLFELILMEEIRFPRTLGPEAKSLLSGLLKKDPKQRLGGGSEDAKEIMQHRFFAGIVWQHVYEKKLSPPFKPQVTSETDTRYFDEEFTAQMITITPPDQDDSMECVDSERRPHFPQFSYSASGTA
Summary of the method: (§1)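 Recombinant AKT1 was assayed radiometrically with [33P]-ATP (about 5×10^5 cpm/well) and GSK3(14-27) substrate at 2000 ng/50 µL. Buffer was 60 mM HEPES-NaOH pH 7.5 with 3 mM MgCl2 and 3 mM MnCl2, and compound was added in 10% DMSO. After 80 min at 30 °C the reaction was stopped with 2% phosphoric acid, washed with 0.9% NaCl and 33P incorporation counted by scintillation.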

[2] = molecular target: T2, Aurora kinase B (Homo sapiens, UniProt Q96GD4); assay: Inhibition of recombinant Aurora B using tetra(LRRWSLG) as substrate assessed as inhibition of [33P]Phosphate incorporation into substrate after 80 mins by scintillation counting
T2 sequence (Q96GD4 whole entry): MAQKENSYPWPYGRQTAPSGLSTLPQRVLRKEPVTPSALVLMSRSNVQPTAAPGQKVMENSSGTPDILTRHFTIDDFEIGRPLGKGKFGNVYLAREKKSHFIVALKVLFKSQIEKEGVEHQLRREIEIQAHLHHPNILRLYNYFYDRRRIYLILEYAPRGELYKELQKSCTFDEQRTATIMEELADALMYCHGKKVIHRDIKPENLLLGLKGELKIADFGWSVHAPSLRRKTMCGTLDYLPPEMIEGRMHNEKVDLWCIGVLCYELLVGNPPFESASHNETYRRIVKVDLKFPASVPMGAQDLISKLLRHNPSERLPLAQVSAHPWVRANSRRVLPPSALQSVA

[3] = molecular target: T3, Focal adhesion kinase 1 (Homo sapiens, UniProt Q05397); assay: Inhibition of recombinant FAK using poly(Glu,Tyr)4 as substrate assessed as inhibition of [33P]Phosphate incorporation into substrate after 80 mins by scintillation counting
Target sequence in this assay (Q05397 whole entry): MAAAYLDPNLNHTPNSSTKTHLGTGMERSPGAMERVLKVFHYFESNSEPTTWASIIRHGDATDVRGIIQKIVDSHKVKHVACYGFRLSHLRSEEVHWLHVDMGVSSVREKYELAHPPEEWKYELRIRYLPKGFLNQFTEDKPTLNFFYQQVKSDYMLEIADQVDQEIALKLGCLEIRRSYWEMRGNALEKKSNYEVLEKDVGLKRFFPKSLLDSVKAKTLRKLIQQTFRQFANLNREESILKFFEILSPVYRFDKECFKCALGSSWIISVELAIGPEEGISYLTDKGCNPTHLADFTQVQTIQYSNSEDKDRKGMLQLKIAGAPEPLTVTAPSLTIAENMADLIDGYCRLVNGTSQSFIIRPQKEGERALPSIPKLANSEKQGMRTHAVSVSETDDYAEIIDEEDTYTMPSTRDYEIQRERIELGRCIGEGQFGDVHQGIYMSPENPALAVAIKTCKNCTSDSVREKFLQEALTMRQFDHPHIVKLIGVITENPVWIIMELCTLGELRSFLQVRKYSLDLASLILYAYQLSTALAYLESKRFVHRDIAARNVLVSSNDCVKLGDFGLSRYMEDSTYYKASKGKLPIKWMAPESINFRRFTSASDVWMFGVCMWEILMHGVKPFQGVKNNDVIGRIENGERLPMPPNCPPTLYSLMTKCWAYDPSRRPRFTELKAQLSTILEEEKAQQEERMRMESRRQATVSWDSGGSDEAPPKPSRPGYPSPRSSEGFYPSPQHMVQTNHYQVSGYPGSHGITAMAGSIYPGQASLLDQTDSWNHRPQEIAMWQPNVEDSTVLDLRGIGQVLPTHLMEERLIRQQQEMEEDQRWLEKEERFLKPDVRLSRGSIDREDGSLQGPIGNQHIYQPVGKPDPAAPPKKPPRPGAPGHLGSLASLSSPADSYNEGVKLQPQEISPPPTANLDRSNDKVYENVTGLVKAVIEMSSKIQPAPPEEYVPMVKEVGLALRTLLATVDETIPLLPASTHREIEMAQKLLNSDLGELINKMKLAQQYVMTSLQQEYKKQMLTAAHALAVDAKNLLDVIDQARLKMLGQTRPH

[4] = molecular target: T4, Vascular endothelial growth factor receptor 2 (Homo sapiens, UniProt P35968); assay: Inhibition of recombinant VEGFR2 using poly(Glu,Tyr)4 as substrate assessed as inhibition of [33P]Phosphate incorporation into substrate after 80 mins by scintillation counting
[5] = molecular target: T5, Serine/threonine-protein kinase PLK1 (Homo sapiens, UniProt P53350); assay: Inhibition of recombinant PLK1 using RBERCHKtide as substrate assessed as inhibition of [33P]Phosphate incorporation into substrate after 80 mins by scintillation counting
T5 sequence (P53350 whole entry): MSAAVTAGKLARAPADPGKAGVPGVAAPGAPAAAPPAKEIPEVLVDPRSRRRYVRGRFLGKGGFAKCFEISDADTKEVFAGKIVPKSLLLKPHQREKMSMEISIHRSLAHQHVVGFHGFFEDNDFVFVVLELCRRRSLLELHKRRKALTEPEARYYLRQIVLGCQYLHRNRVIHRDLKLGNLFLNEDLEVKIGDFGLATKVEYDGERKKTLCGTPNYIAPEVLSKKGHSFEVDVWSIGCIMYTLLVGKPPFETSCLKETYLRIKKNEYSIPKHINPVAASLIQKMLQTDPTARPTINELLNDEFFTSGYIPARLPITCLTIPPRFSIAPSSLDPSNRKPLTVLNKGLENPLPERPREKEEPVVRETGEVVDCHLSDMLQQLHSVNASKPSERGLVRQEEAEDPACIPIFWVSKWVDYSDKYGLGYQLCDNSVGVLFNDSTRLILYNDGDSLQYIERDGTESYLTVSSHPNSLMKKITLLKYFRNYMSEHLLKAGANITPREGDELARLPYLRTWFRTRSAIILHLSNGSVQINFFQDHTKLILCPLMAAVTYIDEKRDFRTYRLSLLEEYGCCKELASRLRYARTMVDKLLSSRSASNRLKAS
Summary of the method: (§2)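 PLK1 (recombinant) was phosphorylating RBER-CHKtide at 2000 ng/50 µL with [33P]-ATP (about 5×10^5 cpm/well). Buffer was 60 mM HEPES-NaOH pH 7.5 with 3 mM MgCl2 and 3 mM MnCl2. After 80 min at 30 °C, 2% phosphoric acid stopped the reaction and wells were washed with saline. Incorporated 33P was counted, with residual activity relative to enzyme-free and inhibitor-free controls.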

[6] = molecular target: T1, RAC-alpha serine/threonine-protein kinase; assay: Inhibition of recombinant AKT1 using GSK3 as substrate assessed as inhibition of [33P]Phosphate incorporation into substrate at <10 uM after 80 mins by scintillation counting
Summary of the method: as §1, with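 “scintillation. Residual activity was set against no-enzyme and no-inhibitor controls.” for “scintillation.”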

[7] = molecular target: T2, Aurora kinase B; assay: Inhibition of recombinant Aurora B using tetra(LRRWSLG) as substrate assessed as inhibition of [33P]Phosphate incorporation into substrate at <10 uM after 80 mins by scintillation counting
Summary of the method: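 Recombinant Aurora B was assayed with [33P]-ATP (about 5×10^5 cpm/well) and tetra(LRRWSLG) substrate at 500 ng/50 µL. Buffer was 60 mM HEPES-NaOH pH 7.5 with 3 mM MgCl2 and 3 mM MnCl2. Incubation ran 80 min at 30 °C and was stopped with 2% phosphoric acid, then washed with saline. Bound 33P was counted by scintillation, with activity normalised to no-enzyme (0%) and no-inhibitor (100%) controls.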

[8] = molecular target: T3, Focal adhesion kinase 1; assay: Inhibition of recombinant FAK using poly(Glu,Tyr)4 as substrate assessed as inhibition of [33P]Phosphate incorporation into substrate at <10 uM after 80 mins by scintillation counting
Summary of the method: (§3)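 FAK and VEGF-R2 were each tested as recombinant kinase with poly(Glu,Tyr)4:1 substrate at 125 ng/50 µL and [33P]-ATP (about 5×10^5 cpm/well). Buffer was 60 mM HEPES-NaOH pH 7.5 with 3 mM MgCl2 and 3 mM MnCl2. Reactions ran 80 min at 30 °C and were quenched with 2% phosphoric acid and washed with 0.9% NaCl. Scintillation counts were normalised between no-enzyme and uninhibited controls.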

[9] = molecular target: T4, Vascular endothelial growth factor receptor 2; assay: Inhibition of recombinant VEGFR2 using poly(Glu,Tyr)4 as substrate assessed as inhibition of [33P]Phosphate incorporation into substrate at <10 uM after 80 mins by scintillation counting; summary of the method: as §3
[10] = molecular target: T5, Serine/threonine-protein kinase PLK1; assay: Inhibition of recombinant PLK1 using RBERCHKtide as substrate assessed as inhibition of [33P]Phosphate incorporation into substrate at <10 uM after 80 mins by scintillation counting; summary of the method: as §2
[11] = molecular target: T6, NUAK family SNF1-like kinase 1 (Homo sapiens) (UniProt O60285); assay: Inhibition of recombinant ARK5 at <10 uM by radiometric kinase assay
T6 sequence (whole entry): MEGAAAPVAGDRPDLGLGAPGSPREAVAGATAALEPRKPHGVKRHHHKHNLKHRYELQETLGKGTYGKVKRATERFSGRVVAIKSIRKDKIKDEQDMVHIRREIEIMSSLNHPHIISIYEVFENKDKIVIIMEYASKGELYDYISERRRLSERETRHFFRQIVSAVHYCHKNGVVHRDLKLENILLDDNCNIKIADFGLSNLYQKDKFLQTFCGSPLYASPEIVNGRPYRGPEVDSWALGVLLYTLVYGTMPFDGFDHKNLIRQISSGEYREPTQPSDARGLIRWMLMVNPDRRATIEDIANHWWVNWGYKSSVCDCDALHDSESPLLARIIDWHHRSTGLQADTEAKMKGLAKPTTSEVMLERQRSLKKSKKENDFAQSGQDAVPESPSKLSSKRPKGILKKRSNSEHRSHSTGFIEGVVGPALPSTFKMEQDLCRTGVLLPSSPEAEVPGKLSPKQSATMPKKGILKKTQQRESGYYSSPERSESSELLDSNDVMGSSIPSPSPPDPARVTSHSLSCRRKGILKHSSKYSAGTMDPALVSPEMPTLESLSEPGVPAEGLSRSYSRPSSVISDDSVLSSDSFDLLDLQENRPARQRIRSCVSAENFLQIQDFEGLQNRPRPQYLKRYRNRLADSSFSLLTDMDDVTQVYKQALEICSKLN
Summary of the method: (§4)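 Recombinant kinases were tested in a radiometric 33P-ATP assay in 60 mM HEPES-NaOH pH 7.5 with 3 mM MgCl2 and 3 mM MnCl2, with compound added in 10% DMSO. Incubation was 80 min at 30 °C, stopped with 2% phosphoric acid and washed. 33P incorporation was scintillation-counted, and activity was scaled between no-enzyme and no-inhibitor controls.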

[12] = molecular target: Tyrosine-protein kinase receptor UFO (Homo sapiens) (UniProt P30530); assay: Inhibition of recombinant AXL at <10 uM by radiometric kinase assay; summary of the method: as §4
[13] = molecular target: Insulin-like growth factor 1 receptor (Homo sapiens) (UniProt P08069); assay: Inhibition of recombinant IGF1R at <10 uM by radiometric kinase assay; summary of the method: as §4
[14] = molecular target: Hepatocyte growth factor receptor (Homo sapiens) (UniProt P08581); assay: Inhibition of recombinant MET at <10 uM by radiometric kinase assay; summary of the method: as §4
Sequence of Hepatocyte growth factor receptor (Homo sapiens) (P08581 whole entry): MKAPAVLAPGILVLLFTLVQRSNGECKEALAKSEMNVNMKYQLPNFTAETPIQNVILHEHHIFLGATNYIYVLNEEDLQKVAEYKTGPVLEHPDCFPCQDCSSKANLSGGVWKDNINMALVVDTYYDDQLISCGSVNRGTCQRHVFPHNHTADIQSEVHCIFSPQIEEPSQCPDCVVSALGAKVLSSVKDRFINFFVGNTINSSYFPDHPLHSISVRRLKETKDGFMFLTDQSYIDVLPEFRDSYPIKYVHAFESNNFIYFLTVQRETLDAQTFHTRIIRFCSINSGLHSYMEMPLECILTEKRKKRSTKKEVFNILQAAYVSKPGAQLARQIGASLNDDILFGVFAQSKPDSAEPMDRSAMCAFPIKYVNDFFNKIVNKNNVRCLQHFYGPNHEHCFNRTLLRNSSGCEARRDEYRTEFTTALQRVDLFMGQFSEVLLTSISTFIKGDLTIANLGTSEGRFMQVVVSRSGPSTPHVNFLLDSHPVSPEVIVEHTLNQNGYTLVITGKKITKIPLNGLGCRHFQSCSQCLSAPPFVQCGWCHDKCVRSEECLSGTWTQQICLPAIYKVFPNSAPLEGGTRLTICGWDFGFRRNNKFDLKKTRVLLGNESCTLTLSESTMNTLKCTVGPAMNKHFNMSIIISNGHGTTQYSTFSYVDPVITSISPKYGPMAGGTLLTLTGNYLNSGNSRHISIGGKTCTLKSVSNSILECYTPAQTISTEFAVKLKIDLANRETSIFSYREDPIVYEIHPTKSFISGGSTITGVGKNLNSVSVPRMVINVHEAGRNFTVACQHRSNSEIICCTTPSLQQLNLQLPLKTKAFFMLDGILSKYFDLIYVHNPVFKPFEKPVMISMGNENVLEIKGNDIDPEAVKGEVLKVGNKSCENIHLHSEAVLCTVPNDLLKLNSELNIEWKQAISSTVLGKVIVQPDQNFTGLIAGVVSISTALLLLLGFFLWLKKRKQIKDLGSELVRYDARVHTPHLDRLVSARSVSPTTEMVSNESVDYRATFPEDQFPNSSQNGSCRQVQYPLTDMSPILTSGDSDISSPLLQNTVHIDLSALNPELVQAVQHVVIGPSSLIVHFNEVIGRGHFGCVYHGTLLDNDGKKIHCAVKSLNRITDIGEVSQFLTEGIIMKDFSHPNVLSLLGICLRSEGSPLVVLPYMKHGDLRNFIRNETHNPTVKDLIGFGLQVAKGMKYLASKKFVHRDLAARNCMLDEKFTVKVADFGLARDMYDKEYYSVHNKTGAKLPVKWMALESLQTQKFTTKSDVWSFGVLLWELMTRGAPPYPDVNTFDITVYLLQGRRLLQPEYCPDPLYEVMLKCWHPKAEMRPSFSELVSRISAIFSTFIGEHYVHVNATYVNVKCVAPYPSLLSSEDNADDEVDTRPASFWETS

[15] = molecular target: Serine/threonine-protein kinase N1 (Homo sapiens) (UniProt Q16512); assay: Inhibition of recombinant PRK1 at <10 uM by radiometric kinase assay; summary of the method: as §4
Sequence of Serine/threonine-protein kinase N1 (Homo sapiens) (Q16512 2-942 limits assumed): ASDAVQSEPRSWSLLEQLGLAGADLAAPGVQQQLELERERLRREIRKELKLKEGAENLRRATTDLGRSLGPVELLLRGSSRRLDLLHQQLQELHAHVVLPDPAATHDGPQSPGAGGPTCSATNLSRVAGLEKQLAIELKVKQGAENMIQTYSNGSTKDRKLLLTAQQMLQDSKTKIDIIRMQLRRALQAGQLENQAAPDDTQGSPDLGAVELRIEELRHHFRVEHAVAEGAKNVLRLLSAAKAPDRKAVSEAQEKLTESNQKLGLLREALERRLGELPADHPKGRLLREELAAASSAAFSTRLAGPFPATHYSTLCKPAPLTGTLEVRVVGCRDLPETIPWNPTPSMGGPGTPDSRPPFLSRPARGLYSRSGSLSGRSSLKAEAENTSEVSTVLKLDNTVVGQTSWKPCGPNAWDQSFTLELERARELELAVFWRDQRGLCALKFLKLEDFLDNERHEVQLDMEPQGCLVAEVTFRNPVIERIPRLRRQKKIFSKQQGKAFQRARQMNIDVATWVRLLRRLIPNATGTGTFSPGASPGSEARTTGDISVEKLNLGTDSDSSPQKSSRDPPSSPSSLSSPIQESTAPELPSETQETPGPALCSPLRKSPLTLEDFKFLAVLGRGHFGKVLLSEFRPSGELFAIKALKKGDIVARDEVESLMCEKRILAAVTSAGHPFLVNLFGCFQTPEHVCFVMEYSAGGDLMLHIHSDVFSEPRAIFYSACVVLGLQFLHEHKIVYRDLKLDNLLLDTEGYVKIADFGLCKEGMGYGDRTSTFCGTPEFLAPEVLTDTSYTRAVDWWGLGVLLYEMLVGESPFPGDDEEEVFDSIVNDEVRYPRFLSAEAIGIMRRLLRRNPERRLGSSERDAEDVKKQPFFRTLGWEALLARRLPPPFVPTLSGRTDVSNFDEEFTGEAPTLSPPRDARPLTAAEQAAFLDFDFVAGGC

[16] = molecular target: Proto-oncogene tyrosine-protein kinase Src (Homo sapiens) (UniProt P12931); assay: Inhibition of recombinant SRC at <10 uM by radiometric kinase assay; summary of the method: as §4

| pIC50 [1] | pIC50 [2] | pIC50 [3] | pIC50 [4] | pIC50 [5] | inhibition [6] | inhibition [7] | inhibition [8] | inhibition [9] | inhibition [10] | inhibition [11] | inhibition [12] | inhibition [13] | inhibition [14] | inhibition [15] | inhibition [16] | SMILES |
| --- | --- | --- | --- | --- | --- | --- | --- | --- | --- | --- | --- | --- | --- | --- | --- | --- |
| 4.12 | 4.21 | 4.57 | 4.36 | 4.82 | inactive | inactive | inactive | inactive | inactive | inactive | inactive | inactive | inactive | inactive | inactive | COc1ccc(Nc2nccc(-c3nc4ccccc4n3C)n2)cc1 |
| < 4.00 | 5.26 | 5.28 | 5.49 | 5.43 | – | – | – | – | – | – | – | – | – | – | – | Cn1c(-c2ccnc(Nc3cccc(O)c3)n2)nc2ccccc21 |
| < 4.00 | < 4.00 | 4.42 | 4.87 | 4.22 | inactive | inactive | inactive | inactive | inactive | inactive | inactive | inactive | inactive | inactive | inactive | Cn1c(-c2ccnc(Nc3ccccc3)n2)nc2ccccc21 |
| 4.39 | – | 4.16 | 4.42 | – | inactive | – | inactive | inactive | inactive | inactive | inactive | inactive | inactive | inactive | inactive | Cn1c(-c2ccnc(Nc3ccc(Cl)cc3)n2)nc2ccccc21 |
| < 4.00 | 5.15 | 4.98 | 5.12 | 5.22 | – | – | – | – | – | – | – | – | – | – | – | Cn1c(-c2ccnc(Nc3ccc(O)c(Cl)c3)n2)nc2ccccc21 |
| < 4.00 | < 4.00 | < 4.00 | < 4.00 | < 4.00 | inactive | inactive | inactive | inactive | inactive | inactive | inactive | inactive | inactive | inactive | inactive | CCOc1ccc(Nc2nccc(-c3nc4ccccc4n3C)n2)cc1 |
| – | – | 4.04 | 4.07 | – | inactive | – | inactive | inactive | inactive | inactive | inactive | inactive | inactive | inactive | inactive | Cn1c(=O)c2ccc(-c3nc4ccccc4n3C)nc2n(C)c1=O |
| – | – | 4.24 | 4.60 | – | inactive | – | inactive | inactive | inactive | inactive | inactive | inactive | inactive | inactive | inactive | Cc1ccc(Nc2nccc(-c3nc4ccccc4n3C)n2)cc1 |
| < 4.00 | 4.95 | 4.94 | 5.04 | 4.92 | – | – | – | – | – | – | – | – | – | – | – | Cn1c(-c2ccnc(Nc3ccc(O)cc3)n2)nc2ccccc21 |
